An excerpt weighted towards active compounds, which were near 11% of everything screened.
S1P1 ag-PAM – S1P1 (human) agonism or agonism potentiation | P21453 | S1P1 CRE-bla cells, forskolin, beta-lactamase FRET, potentiator mode; S1P1 agonist co-added at EC20, 2 nM; 100% = saturating reference agonist, 0% = basal | activation, % at 9.5 µM | 0.57% of 56,000 active | AID 449;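 active means activation above a cutoff set at the mean activation of all tested compounds plus 3 SD, cut at about 54% in these data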;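 further: forskolin at 4 µM as EC80 and the EC20 agonist is SEW2871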
Target sequence (P21453 whole entry, looked up): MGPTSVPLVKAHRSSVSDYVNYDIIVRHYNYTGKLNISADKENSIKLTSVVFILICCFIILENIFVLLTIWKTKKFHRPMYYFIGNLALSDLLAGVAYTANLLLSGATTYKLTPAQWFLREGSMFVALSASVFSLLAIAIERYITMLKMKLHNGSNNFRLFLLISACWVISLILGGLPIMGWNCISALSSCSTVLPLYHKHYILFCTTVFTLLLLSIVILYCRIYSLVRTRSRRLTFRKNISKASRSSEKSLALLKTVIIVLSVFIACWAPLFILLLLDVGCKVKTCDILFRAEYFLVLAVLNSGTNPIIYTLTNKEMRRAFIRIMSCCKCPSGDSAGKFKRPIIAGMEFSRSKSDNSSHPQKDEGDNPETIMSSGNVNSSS
D1 mod – allosterically modulates the human D1 dopamine receptor; P21728; HEK293 D1, CRE-luciferase, dopamine EC30 potentiation; actives deviate in either direction; B-score at 10 µM; 5.9% of 58,000 active;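 active means luminescence count or its row- and column-corrected plate score outside the 99.7% band of the plate's sample wells, on either side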
S1P3 ag – S1P3 (human) receptor agonism. Q99500. S1P3 NFAT-BLA reporter cells, FRET ratio; relative to 1 µM S1P, basal subtracted. activation, % at 4.5 µM. 0.1% of 60,000 active;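 active means activation above the screen-wide mean plus 3 SD, cut at about 4.5% in these data, passing the limit was not always enough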
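Assay system: CHO cells stably expressing human S1P3, Gα16 and NFAT-β-lactamase reporter. Timing: overnight plating, 4 h compound 37 °C, 2 h substrate RT. Signal: β-lactamase FRET emission ratio 460/535 nm. Measure: percent activation versus median 1 µM S1P response, basal-subtracted, per plate. Repeats: primary screen single test, confirmation screen in triplicate.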
M1 antag – M1 muscarinic receptor (rat) antagonism. P08482. CHO-M1 cells, Fluo-4 calcium, ACh EC80 antagonist mode; hits give low values. B-score at 10 µM. 3.4% of 64,000 active. AID 628;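 active means calcium fluorescence response, raw or row-and-column corrected B-score, differing from the plate sample mean either way at a set confidence level, mostly lower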
M1 agonist – M1 muscarinic receptor agonism | CHO-M1 cells, Fluo-4 calcium fluorescence, agonist mode; hits give high values | B-score at 10 µM | 3% of 64,000 active;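 active means fluorescence rise, raw or as B-score row- and column-corrected plate score, outside the 99.7% band of its plate's samples, either direction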
Of the large screens only hits and unclear results are named; the others gave an inactive call.

COc1ccccc1NC(=O)CN1C(=O)C2(OCCCO2)c2ccccc21	D1 mod -2.6
Cn1c(=O)[nH]c(=O)c2[nH]c(CN3CCN(Cc4ccccc4)CC3)nc21	D1 mod -4.28
Cc1ccc(S(=O)(=O)NC2=NCCC2)cc1	none
CCCCc1ccc(C2C(C#N)=C(N)SC(N)=C2C#N)s1	none
COc1ccc(N(C(=O)c2ccc(Br)o2)C2C=CS(=O)(=O)C2)cc1 (centres undefined)	none (no result: D1 mod)
CC(=O)n1nc(-c2ccco2)nc1N	none
O=C(Nc1nc(-c2nc3ccccc3s2)cs1)c1ccc(S(=O)(=O)N2CCOCC2)cc1	S1P1 ag-PAM 108.7
CC1(C)Cc2c(C#N)c(N)n(-c3ccccc3)c(=O)c2CO1	none
COc1ccc2nc(NC(=O)CSc3nc4cccnc4n3C)sc2c1	none (no result: D1 mod, M1 antag, M1 agonist)
CCN1CC=C2C(C#N)=C(N)C(C#N)(C#N)C(c3cc(Cl)ccc3Cl)C2C1 (centres undefined)	M1 agonist 34.7
Cc1ccccc1NC(=O)c1ccc(F)c(S(=O)(=O)N2CCN(c3ccccn3)CC2)c1	D1 mod -2.18
CCOC(=O)c1cc(-c2ccco2)nc2c1c(C)nn2CCC#N	M1 antag 1.07
CCCc1ccc(Oc2cn[nH]c2-c2ccc(O)c(C)c2O)cc1	S1P1 ag-PAM 58
c1ccc(-c2nc3cc(Cc4ccc5oc(-c6ccccn6)nc5c4)ccc3o2)nc1	none
CCOC(=O)c1c(C)[nH]c(C(=O)COC(=O)c2ccc(F)c(S(=O)(=O)N3CCOCC3)c2)c1C	none
COc1ccc(-c2cc(C(=O)N3CCN(Cc4ccccc4)CC3)no2)cc1OC	none
CCCCOc1ccc(-c2nnn(CC(=O)Nc3ncc(CC(=O)OCC)s3)n2)cc1	M1 antag 2.5
O=S(=O)(N1CCOCC1)n1c(Cc2ccccc2)nc2ccccc21	D1 mod 4.4
COc1ccc2cc(C3(C)NC(=O)NC3=O)ccc2c1 (centres undefined)	M1 antag 2.4
O=C(c1ccco1)N1CCN(CC(O)Cn2c3ccccc3c3ccccc32)CC1 (centres undefined)	none (no result: S1P1 ag-PAM, S1P3 ag)
COC(=O)COC(=O)c1ccc(Oc2nc(OC)nc(N(C)C)n2)cc1	none
Cc1c(C(=O)Nc2ccncc2)sc2nc(-c3ccccc3)cn12	D1 mod -4.5
COc1cccc(C(c2sc3ncnn3c2O)N2CCN(C(=O)c3ccco3)CC2)c1 (centres undefined)	none
COC(=O)Cc1cc(=O)[nH]c(/N=C(\N)Nc2ccc(C)cc2C)n1	D1 mod -5.21
N#Cc1c(N)nc2c(c1-c1ccccc1)CCCC2	none (no result: D1 mod)
COc1ccc2nc(NC(=O)c3cccc(OCc4c(C)noc4C)c3)sc2c1	none
Cc1cccc(Nc2nc(N)nc(CN3CCN(c4ccccc4)CC3)n2)c1	none
Cc1nnc2sc(-c3cc4ccccc4o3)nn12	none (no result: M1 antag, M1 agonist)
COc1ccc(OC)c(NC(=O)CN2C(=O)C3(OCCCO3)c3ccccc32)c1	none
C=CCn1c(=O)c(C#N)cc2c(=O)n3ccccc3nc21	S1P3 ag 5.2
Cc1c(Cl)ccc2c1NC(=O)C21NC(CCC(N)=O)[C@H]2C(=O)N(c3ccc(Cl)cc3)C(=O)[C@H]21 (some centres undefined)	M1 antag 1.8
CC(=O)Oc1ccc(N2C(=O)C3C(C2=O)C2(C)C=CC3(C)O2)cc1 (centres undefined)	S1P1 ag-PAM 134.7 (no result: M1 antag, M1 agonist)
CC1CC(C)CN(C(=O)CSCC(=O)Nc2nc(-c3cccs3)cs2)C1 (centres undefined)	none (no result: D1 mod)
Cc1cc2n(n1)C(c1ccc(O)cc1)Nc1ccccc1-2 (centres undefined)	none
CCOC(=O)CNC(=O)CSc1nnc(Cn2cnc3ccccc32)n1C	none
COCCNC(=O)CSc1nc2ccccc2c(=O)n1CCCC(=O)NCc1ccccc1	none (no result: S1P1 ag-PAM, S1P3 ag)
CCc1cc(=O)oc2cc(OC(C)C(=O)O)c(Cl)cc12 (centres undefined)	D1 mod -4.18 (no result: M1 antag, M1 agonist)
Cn1nc(-c2ccc(Cl)cc2)c2cc(C(=O)N3CCCC3)sc21	D1 mod -3.2
CC1CCN(c2c(NCc3ccc(C(=O)N4c5ccccc5CC4C)cc3)c(=O)c2=O)CC1 (centres undefined)	none
Nc1c2c(nc3ccn(Cc4ccccc4)c(=O)c13)CCC2	D1 mod -3.23
Cc1nnc(NCc2ccco2)c2ccccc12	none
COc1ccc(OC)c(C2=Nn3c(nnc3-c3cc(OC)c(OC)c(OC)c3)SC2)c1	M1 agonist 3.31
O=C1OCCC1N1C(=O)c2ccccc2S1(=O)=O (centres undefined)	D1 mod -4.3
COc1ccc2c(c1OC)C(=O)N(c1cccc(C)c1)C2	none (no result: S1P1 ag-PAM)
CCOC(=O)C1CCCc2c1[nH]c1c(C(=O)O)cccc21 (centres undefined)	none
Cc1nc2sc(C(c3ccc(F)cc3)N3CCN(C(=O)c4ccco4)CC3)c(O)n2n1 (centres undefined)	none (no result: M1 antag, M1 agonist)
Cc1sccc1C1C(C#N)=C(N)SC(N)=C1C#N	M1 agonist 130
CCC(=O)Nc1nonc1-c1nc2ccccc2n1CCC(C)C	none
CC(=O)OC1C(OC(C)=O)N(C(C)=O)C(=O)N1C(C)=O (centres undefined)	M1 antag 1.9
COc1cc(C2NC(=O)NC(C)=C2C(=O)OC2CCCCC2)cc(Br)c1O (centres undefined)	D1 mod -4
Nc1c2c(nc3ccn(-c4ccccc4)c(=O)c13)CCCCC2	D1 mod -4.71
Cc1c(C(=O)NCc2cccnc2)sc2nc(-c3ccc(F)cc3)cn12	D1 mod -5.8
CCOC(=O)CNC(=O)CSc1nc2cccnc2n1C	none (no result: D1 mod)
O=C(NC1CCCC1)c1cccnc1N1CCCCCC1	none
CCOC(=O)Cc1cnc(NC(=O)Cn2nnc(-c3ccc(OCC)cc3)n2)s1	none
COc1ccc2c(c1OC)C(=O)N(c1cccc(C(F)(F)F)c1)C2	D1 mod -2.67
O=C1c2oc3ccccc3c(=O)c2C(c2ccc(Cl)cc2)N1c1ncccn1 (centres undefined)	none
CS(=O)(=O)c1ccc2nc(NC(=O)c3cccs3)sc2c1	D1 mod -5.7 (no result: S1P1 ag-PAM)
O=C(CN1C(=O)c2ccccc2S1(=O)=O)N1CCOCC1	none
Nc1nc2n(n1)C(c1c(F)cccc1Cl)CC(c1ccc(F)cc1)N2 (centres undefined)	none
CCOC(=O)Cc1csc(NC(=O)CSc2ncnc3c2cnn3-c2ccc(OC)cc2)n1	D1 mod -4.17
Cc1ccc(S(=O)(=O)c2cc3c(=O)n4ccccc4nc3n(CC3CCCO3)c2=N)cc1C (centres undefined)	D1 mod 10
CCOC(=O)C1=C(CSc2nc(C)ccc2C#N)OC(N)=C(C#N)C1c1cccc(OC)c1OC (centres undefined)	none
Cn1c(=O)[nH]c(=O)c2c1nc(N1CCCCCC1)n2CCN1CCCCCC1	none (no result: S1P1 ag-PAM, S1P3 ag)
Cc1cc(C(=O)CSc2nnc(-c3ccncc3)n2-c2ccccc2)c(C)n1C	S1P1 ag-PAM 96.8
S=C(NCC1CCCO1)n1nnc2ccccc21 (centres undefined)	none
CC1(c2ccc(OC(F)F)cc2)NC(=O)N(CC(=O)Nc2ccc3c(c2)OCO3)C1=O (centres undefined)	M1 agonist 23
